Experimental data taken from ChEMBL document CHEMBL4813998, “Structural simplification of evodiamine: Discovery of novel tetrahydro-β-carboline derivatives as potent antitumor agents” (Bioorg Med Chem Lett, 2021).
Active and inactive are the calls of the source. The rule behind the calls is not given here.

What was measured:
[1] = Antiproliferative activity against human HCT116 cells assessed as growth inhibition by CCK8 assay; type: functional, cell-based, Epithelial cell
[2] = biological target: DNA topoisomerase 2-alpha (Homo sapiens) (UniProt P11388); test: Inhibition of TOP2 (unknown origin) assessed as fractured DNA fragments using supercoiled plasmid DNA at 250 uM
Procedure, shortened: (§1)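 Purified Top2 was incubated with DNA and compounds at 250 μM and 100 μM. The read-out was the appearance of fractured DNA fragments, with etoposide as the positive control.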

[3] = biological target: DNA topoisomerase 2-alpha (Homo sapiens) (UniProt P11388); test: Inhibition of TOP2 (unknown origin) assessed as fractured DNA fragments using supercoiled plasmid DNA at 50 uM relative to etoposide
[4] = Antiproliferative activity against human A549 cells assessed as growth inhibition by CCK8 assay; type: functional, cell-based, Epithelial cell
[5] = Antiproliferative activity against human MDA-MB-231 cells assessed as growth inhibition by CCK8 assay; type: functional, cell-based, Epithelial cell
[6] = biological target: T1, DNA topoisomerase 1 (Homo sapiens) (UniProt P11387); test: Inhibition of TOP1 (unknown origin) assessed as decrease in relaxation of supercoiled DNA using supercoiled plasmid DNA at 500 uM relative to camptothecin
T1 sequence (whole entry): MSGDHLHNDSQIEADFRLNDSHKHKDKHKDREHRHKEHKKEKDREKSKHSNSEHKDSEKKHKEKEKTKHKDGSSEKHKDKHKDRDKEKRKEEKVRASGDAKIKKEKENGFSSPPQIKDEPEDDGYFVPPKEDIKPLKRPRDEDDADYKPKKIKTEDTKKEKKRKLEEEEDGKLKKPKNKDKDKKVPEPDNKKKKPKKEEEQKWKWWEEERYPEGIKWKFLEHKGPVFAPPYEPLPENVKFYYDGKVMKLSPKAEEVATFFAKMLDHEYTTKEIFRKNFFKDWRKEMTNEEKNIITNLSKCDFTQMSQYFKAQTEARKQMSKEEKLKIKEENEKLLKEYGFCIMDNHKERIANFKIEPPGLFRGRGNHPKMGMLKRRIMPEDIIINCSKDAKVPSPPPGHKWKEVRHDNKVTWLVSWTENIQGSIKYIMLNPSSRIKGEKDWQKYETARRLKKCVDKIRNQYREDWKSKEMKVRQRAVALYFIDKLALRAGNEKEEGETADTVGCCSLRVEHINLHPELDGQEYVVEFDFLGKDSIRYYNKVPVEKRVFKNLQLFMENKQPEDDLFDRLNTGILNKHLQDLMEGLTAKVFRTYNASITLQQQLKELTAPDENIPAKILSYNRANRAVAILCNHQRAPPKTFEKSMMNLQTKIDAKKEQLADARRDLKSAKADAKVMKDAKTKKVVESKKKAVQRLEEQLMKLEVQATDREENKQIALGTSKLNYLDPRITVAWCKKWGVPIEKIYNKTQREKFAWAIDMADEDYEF
Procedure, shortened: (§2)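 Top1-mediated relaxation of supercoiled DNA was tested with compounds at 500 μM and 100 μM. Camptothecin served as the positive control.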

[7] = biological target: DNA topoisomerase 2-alpha (Homo sapiens) (UniProt P11388); test: Inhibition of TOP2 (unknown origin) assessed as fractured DNA fragments using supercoiled plasmid DNA at 100 uM relative to etoposide; procedure, shortened: as §1
[8] = biological target: T1, DNA topoisomerase 1 (Homo sapiens); test: Inhibition of TOP1 (unknown origin) assessed as decrease in relaxation of supercoiled DNA using supercoiled plasmid DNA at 100 uM relative to camptothecin; procedure, shortened: as §2
Mus musculus = test: Toxicity in nude mouse xenografted with human HCT116 cells assessed as body weight loss at 50 mg/kg/day, ip administered bid for 21 days; type: functional, organism-based; settings: Epithelial cell, time 21.0 day
Procedure, shortened: (§3)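 HCT116 cells were inoculated into nude mice to form xenografts. Dosing was intraperitoneal at 50 mg/kg/day for 21 consecutive days. Evodiamine was given at the same dosage as the comparator. Tumor growth and body weight after implantation were tracked, and data are reported as mean ± SEM.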

HCT-116 [9] = test: Induction of apoptosis in human HCT116 cells assessed as increase in caspase-3 expression after 24 hrs by Western blot analysis; type: functional, cell-based; settings: dose 0.03-1.5 µM
Procedure, shortened: (§4)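 HCT116 cells were exposed to various concentrations for 24 h. Lysates were then probed by western blot for caspase-9, caspase-3, Bcl-2, Bax and cytochrome C.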

HCT-116 [10] = test: Induction of apoptosis in human HCT116 cells assessed as increase in cytochrome c expression after 24 hrs by Western blot analysis; type: functional, cell-based; settings: dose 0.03-1.5 µM; procedure, shortened: as §4
HCT-116 [11] = test: Induction of apoptosis in human HCT116 cells assessed as decrease in Bcl-2 protein expression at 0.03 to 1.5 uM after 24 hrs by Western blot analysis; type: functional, cell-based; settings: dose 0.03-1.5 µM; procedure, shortened: as §4
HCT-116 [12] = test: Induction of apoptosis in human HCT116 cells assessed as increase in caspase-9 expression after 24 hrs by Western blot analysis; type: functional, cell-based; settings: dose 0.03-1.5 µM; procedure, shortened: as §4
HCT-116 [13] = test: Induction of apoptosis in human HCT116 cells assessed as increase in bax protein expression at 0.03 to 1.5 uM after 24 hrs by Western blot analysis; type: functional, cell-based; settings: dose 0.03-1.5 µM; procedure, shortened: as §4
HCT-116 [14] = test: Antitumor activity against human HCT116 cells xenografted in nude mice assessed as tumor growth inhibition at 50 mg/kg/day, ip administered bid for 21 days relative to control; type: functional, organism-based; settings: time 21.0 day; procedure, shortened: as §3

DNA topoisomerase 2-alpha (Homo sapiens), sequence (P11388 whole entry, the tested form may be a part): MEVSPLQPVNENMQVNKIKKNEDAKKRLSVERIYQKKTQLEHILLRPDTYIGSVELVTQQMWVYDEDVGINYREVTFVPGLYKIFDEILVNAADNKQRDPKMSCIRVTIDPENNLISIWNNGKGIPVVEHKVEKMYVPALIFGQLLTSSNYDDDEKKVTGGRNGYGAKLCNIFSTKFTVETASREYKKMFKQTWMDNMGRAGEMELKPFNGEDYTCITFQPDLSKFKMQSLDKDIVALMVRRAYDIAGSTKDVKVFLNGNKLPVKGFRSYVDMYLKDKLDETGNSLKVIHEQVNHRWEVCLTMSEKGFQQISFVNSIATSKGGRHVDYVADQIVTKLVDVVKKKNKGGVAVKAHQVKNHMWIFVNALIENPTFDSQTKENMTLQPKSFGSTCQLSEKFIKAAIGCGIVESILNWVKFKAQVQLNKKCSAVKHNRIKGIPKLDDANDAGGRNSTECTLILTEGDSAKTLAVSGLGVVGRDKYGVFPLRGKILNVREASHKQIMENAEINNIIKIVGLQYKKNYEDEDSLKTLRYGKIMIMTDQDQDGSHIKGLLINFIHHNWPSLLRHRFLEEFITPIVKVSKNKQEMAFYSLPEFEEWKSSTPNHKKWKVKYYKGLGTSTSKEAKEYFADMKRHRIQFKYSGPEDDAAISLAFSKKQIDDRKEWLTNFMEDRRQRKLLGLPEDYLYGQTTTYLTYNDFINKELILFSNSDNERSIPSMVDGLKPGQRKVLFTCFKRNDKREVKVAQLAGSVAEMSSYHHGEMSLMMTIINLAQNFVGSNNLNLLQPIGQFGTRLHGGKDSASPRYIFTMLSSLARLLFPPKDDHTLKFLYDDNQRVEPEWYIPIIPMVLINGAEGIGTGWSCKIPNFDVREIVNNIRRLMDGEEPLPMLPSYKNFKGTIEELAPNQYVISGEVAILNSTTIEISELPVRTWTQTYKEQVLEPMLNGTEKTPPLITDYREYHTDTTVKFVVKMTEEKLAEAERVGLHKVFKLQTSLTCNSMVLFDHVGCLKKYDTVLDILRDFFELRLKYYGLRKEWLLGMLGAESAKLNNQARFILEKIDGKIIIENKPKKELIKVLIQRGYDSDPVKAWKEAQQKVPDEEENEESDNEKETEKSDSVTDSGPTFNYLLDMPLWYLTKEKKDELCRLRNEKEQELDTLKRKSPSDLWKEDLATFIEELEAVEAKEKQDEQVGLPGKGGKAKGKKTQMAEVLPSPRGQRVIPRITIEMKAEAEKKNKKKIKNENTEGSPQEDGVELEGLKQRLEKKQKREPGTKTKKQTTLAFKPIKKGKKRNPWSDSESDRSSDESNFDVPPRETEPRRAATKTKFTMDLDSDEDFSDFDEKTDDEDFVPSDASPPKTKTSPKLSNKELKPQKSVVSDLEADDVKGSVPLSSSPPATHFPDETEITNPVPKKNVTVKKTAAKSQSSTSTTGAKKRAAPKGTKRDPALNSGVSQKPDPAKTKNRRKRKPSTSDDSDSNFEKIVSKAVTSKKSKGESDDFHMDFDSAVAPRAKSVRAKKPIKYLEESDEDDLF

Structure (SMILES) | IC50 ([1]; Homo sapiens, Epithelial cell) [µM] | IC50 ([4]; Homo sapiens, Epithelial cell) [µM] | IC50 ([5]; Homo sapiens, Epithelial cell) [µM] | also measured
COc1ccc2[nH]c3c(c2c1)CCN(C(=O)CCc1ccc(F)cc1)C3c1ccccc1 (stereo unspecified) | 0.72 | 3.8 | 0.34 | inhibition [2]: Active; inhibition [3]: Active; inhibition [6]: Active; inhibition [7]: Active
CC(C)C1c2[nH]c3ccccc3c2CCN1C(=O)c1ccccc1 (stereo unspecified) | > 100 | > 100 | > 100 | –
COc1ccc2[nH]c3c(c2c1)CCN(C(=O)CCc1ccccc1)C3c1ccc(Cl)c(Cl)c1 (single isomer, unassigned; (+)) | – | – | – | IC50 ([1]; epithelial cell): 0.13 µM; IC50 ([4]; epithelial cell): 0.65 µM; IC50 ([5]; epithelial cell): 0.042 µM
COc1ccc2[nH]c3c(c2c1)CCN(C(=O)CCc1ccccc1)C3c1ccc(Cl)c(Cl)c1 (single isomer, unassigned; (-)) | – | – | – | IC50 ([1]; epithelial cell): 17.7 µM; IC50 ([4]; epithelial cell): 16.1 µM; IC50 ([5]; epithelial cell): > 50 µM
COc1ccc2[nH]c3c(c2c1)CCN(C(=O)c1ccccc1)C3c1ccc(Br)cc1 (stereo unspecified) | 3.62 | 2.09 | 18.8 | –
COc1cc([C@@H]2c3cc4c(cc3[C@@H](O[C@@H]3O[C@@H]5CO[C@@H](C)O[C@H]5[C@H](O)[C@H]3O)[C@H]3COC(=O)[C@H]23)OCO4)cc(OC)c1O | – | – | – | inhibition [2]: Active; inhibition [3]: Active; inhibition [7]: Active
COc1ccc2[nH]c3c(c2c1)CCN(C(=O)c1cccc(F)c1)C3c1ccccc1 (stereo unspecified) | 4.8 | 9.27 | 3.28 | –
COc1cccc(C(=O)N2CCc3c([nH]c4ccc(OC)cc34)C2c2ccccc2)c1 (stereo unspecified) | 5.13 | 12 | 3.01 | –
COc1ccc2[nH]c3c(c2c1)CCN(C(=O)c1ccccc1)C3c1ccc(Cl)c(Cl)c1 (stereo unspecified) | 0.54 | 1.66 | 0.59 | inhibition [2]: Active; inhibition [3]: Active; inhibition [8]: Active; inhibition [6]: Active; inhibition [7]: Active
COc1ccc2[nH]c3c(c2c1)CCN(C(=O)c1ccc([N+](=O)[O-])cc1)C3c1ccccc1 (stereo unspecified) | 58.1 | 25.5 | 6.18 | –
COc1ccc2[nH]c3c(c2c1)CCN(C(=O)c1ccccc1)C3c1ccc(C)cc1 (stereo unspecified) | 6.45 | 17.4 | 22.2 | –
COc1ccc2[nH]c3c(c2c1)CCN(C(=O)c1ccc(Cl)cc1)C3c1ccccc1 (stereo unspecified) | 5.56 | 2.15 | 1.11 | –
O=C(c1cccc(F)c1)N1CCc2c([nH]c3ccccc23)C1c1ccccc1 (stereo unspecified) | 32.5 | > 100 | 57.6 | –
COc1ccc2[nH]c3c(c2c1)CCN(C(=O)c1ccccc1)C3c1ccc(F)c(F)c1 (stereo unspecified) | 2.65 | 30.2 | 31 | –
COc1ccc2[nH]c3c(c2c1)CCN(C(=O)c1ccccc1)C3c1ccccc1Cl (stereo unspecified) | 6.73 | 27.2 | > 100 | –
COc1ccc2[nH]c3c(c2c1)CCN(C(=O)c1ccccc1F)C3c1ccccc1 (stereo unspecified) | 6.18 | 18.7 | 62.4 | –

Structure (SMILES) | IC50 ([1]; Homo sapiens, Epithelial cell) [µM] | IC50 ([4]; Homo sapiens, Epithelial cell) [µM] | IC50 ([5]; Homo sapiens, Epithelial cell) [µM] | also measured
O=C(c1ccccc1)N1CCc2c([nH]c3ccccc23)C1 | 21.4 | > 100 | 45.4 | –
COc1ccc2[nH]c3c(c2c1)CCN(C(=O)c1ccccc1)C3c1cccc(Br)c1 (stereo unspecified) | 3.24 | 11.9 | 40.8 | –
COc1cccc(C(=O)N2CCc3c([nH]c4ccc(OC)cc34)C2c2ccc(Cl)c(Cl)c2)c1 (stereo unspecified) | 1.97 | 13.6 | 0.68 | –
CN1c2ccccc2C(=O)N2CCc3c([nH]c4ccccc34)[C@H]21 | 19.6 | > 100 | 49 | –
O=C(c1ccccc1)N1CCc2c([nH]c3ccccc23)C1c1ccccc1 (stereo unspecified) | 57.9 | > 100 | 51.2 | –
COc1ccc(C(=O)N2CCc3c([nH]c4ccc(OC)cc34)C2c2ccccc2)cc1 (stereo unspecified) | 6.14 | 11.8 | 2.81 | –
CC[C@@]1(O)C(=O)OCc2c1cc1n(c2=O)Cc2cc3ccccc3nc2-1 [CAMPTOTHECIN] | 0.01 | 0.045 | 0.075 | –
COc1ccc2[nH]c3c(c2c1)CCN(C(=O)CCc1ccccc1F)C3c1ccccc1 (stereo unspecified) | 7.76 | 2.45 | 0.27 | –
COc1ccc2[nH]c3c(c2c1)CCN(C(=O)c1ccc(F)cc1)C3c1ccc(Cl)c(Cl)c1 (stereo unspecified) | 0.49 | 14.1 | 0.29 | inhibition [2]: Active; inhibition [3]: Active; inhibition [8]: Active; inhibition [6]: Active; inhibition [7]: Active
O=C(c1ccccc1)N1CCc2c([nH]c3ccc(O)cc23)C1c1ccccc1 (stereo unspecified) | 20.9 | 19.3 | > 100 | –
COc1ccc2[nH]c3c(c2c1)CCN(C(=O)CCc1ccccc1)C3c1ccc(Cl)c(Cl)c1 (stereo in doubt; 45) | – | – | – | inhibition [2]: Active; inhibition [3]: Active; Activity (Mus musculus): Active; inhibition [8]: Active; Activity (HCT-116 [9]): Active; Activity (HCT-116 [10]): Dose-Dependent Effect; inhibition [6]: Active; Activity (HCT-116 [11]): Active; Activity (HCT-116 [12]): Active; inhibition [7]: Active; Activity (HCT-116 [13]): Active; Activity (HCT-116 [14]): Active
COc1ccc(C(=O)N2CCc3c([nH]c4ccc(OC)cc34)C2c2ccc(Cl)c(Cl)c2)cc1 (stereo unspecified) | 4.28 | 44.6 | 1.08 | –
COc1ccc2[nH]c3c(c2c1)CCN(C(=O)c1ccc(F)cc1)C3c1ccccc1 (stereo unspecified) | 1.73 | 12.7 | 1.24 | –
COc1ccc2[nH]c3c(c2c1)CCN(C(=O)c1ccccc1)C3c1ccccc1 (stereo unspecified) | 2.53 | 5.29 | 1.48 | –
COc1ccc2[nH]c3c(c2c1)CCN(C(=O)CCc1ccccc1)C3c1ccccc1 (stereo unspecified) | 0.36 | 7.91 | 0.57 | inhibition [2]: Active; inhibition [3]: Active; inhibition [8]: Active; inhibition [6]: Active; inhibition [7]: Active
